Experimental data as given in ChEMBL document CHEMBL5678817, “FTBMT, a Novel and Selective GPR52 Agonist, Demonstrates Antipsychotic-Like and Procognitive Effects in Rodents, Revealing a Potential Therapeutic Agent for Schizophrenia” (J Pharmacol Exp Ther, 2017).
Activity calls are given as the source filed them.

Experiments:
[1] = test system: Rattus norvegicus; experiment: Pro-cognitive activity in Long-Evans rat assessed as discrimination index at 3 to 10 mg/kg, po measured after 3 mins by NORT test; type: functional, organism-based; conditions: dose 3-10 mg/kg
How it was run: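 Male Long-Evans rats (7 weeks) were habituated to a 40 × 40 × 50 cm box for 10 min. The acquisition trial was 3 min with two identical objects. Oral dosing at 3 or 10 mg/kg followed immediately after acquisition. The 3-min retention trial, with one familiar and one novel object, ran 48 h later. Exploration was hand-scored by a blinded scorer, and NDI = novel/total × 100. n = 10.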

[2] = biological target: T1, GABA-A receptor; anion channel (Homo sapiens) (UniProt P14867+P47870+P18507+P28472+P48169+Q99928+Q9UN88+P34903+O00591+O14764+Q8N1C3+P18505+P78334+P47869+P31644+Q16445); experiment: Inhibition of GABAA receptor (unknown origin) at 10 uM relative to control; type: protein-complex assay
How it was run: (§1)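 Part of a 98-target external biochemical selectivity panel that used radioligand/receptor binding-type assays. Compound tested once at 10 µM. Results are reported as % inhibition versus control; negative values mean stimulation of receptor activity.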

[3] = test system: Mus musculus; experiment: Pro-cognitive activity in C57BL/6N mouse assessed as increase in Egr-2 gene expression in hippocampus at 3 to 30 mg/kg, po […]; type: functional, organism-based; conditions: dose 3-30 mg/kg
[4] = test system: Rattus norvegicus; experiment: Pro-cognitive activity in Long-Evans rat at10 mg/kg, po measured after 1 hr by radial arm maze test; type: functional, organism-based; conditions: dose 10.0 mg/kg
How it was run: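 Male Long-Evans rats (9 weeks) were trained on the radial arm maze until they made fewer than two errors on two consecutive days. Errors were re-entries into arms or uneaten pellets, within 5 min. Oral 10 mg/kg or vehicle was given 1 h pretest, and MK-801 0.08 mg/kg s.c. or saline 30 min pretest. Scoring was blinded. n = 8–14.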

[5] = biological target: Collagenase 3 (Homo sapiens) (UniProt P45452); experiment: Inhibition of MMP13 (unknown origin) at 10 uM relative to control
How it was run: (§2)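 Enzyme activity assays from the same 98-target biochemical panel. Single test concentration of 10 µM. Read-out is % inhibition of enzyme activity relative to control; negative percentages indicate activation of the enzyme.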

[6] = biological target: Vasopressin V1a receptor (Homo sapiens) (UniProt P37288); experiment: Inhibition of Vasopressin V1A receptor (unknown origin) at 10 uM relative to control
How it was run: (§3)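 Binding and enzyme panel run by an outside contractor against receptors, ion channels and enzymes. Each assay used a single 10 μM test concentration, and results are expressed as percent inhibition. A negative value means stimulation of receptor activity or activation of enzyme activity.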

[7] = test system: Mus musculus; experiment: Antipsychotic activity in methamphetamine-induced hyperactivity in ICR mouse assessed as minimum effective dose administered orally; type: functional; conditions: route po, read-out: MED
[8] = biological target: cGMP-specific 3',5'-cyclic phosphodiesterase (Homo sapiens) (UniProt O76074); experiment: Inhibition of PDE5 (unknown origin) at 10 uM relative to control; how it was run: as §2
[9] = biological target: Alpha-2B adrenergic receptor (Homo sapiens) (UniProt P18089); experiment: Inhibition of Adrenergic alpha2B receptor (unknown origin) at 10 uM relative to control
How it was run: (§4)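 Single-point screen at 10 μM across receptor, ion channel and enzyme binding or activity assays. Expressed as percent inhibition versus control; negative values denote stimulation.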

[10] = biological target: cAMP-dependent protein kinase (PKA) (Homo sapiens) (UniProt P22694+P17612+P22612); experiment: Inhibition of Protein kinase A (unknown origin) at 10 uM relative to control; type: protein assay; how it was run: as §2
[11] = biological target: T1, GABA-A receptor; anion channel (Homo sapiens); experiment: Inhibition of GABAA receptor (unknown origin) at 10 uM in presence of flunitrazepam relative to control; type: protein-complex assay; how it was run: as §1
[12] = biological target: Small conductance calcium-activated potassium channel protein 2 (Homo sapiens) (UniProt Q9H2S1); experiment: Inhibition of SKCA2 (unknown origin) at 10 uM relative to control; how it was run: as §1
[13] = test system: Mus musculus; experiment: Antipsychotic activity in C57BL/6N mouse assessed as increase in c-fos positive cells in medial prefrontal cortex at 30 mg/kg, po measured for 2 hrs by immunohistochemistry analysis; type: functional, organism-based
[14] = test system: Mus musculus; experiment: Antipsychotic activity in GPR52 knockout mouse assessed as increase in phosphorylated CREB level in striatum at 30 mg/kg, po incubated for 60 mins by ELISA analysis; type: functional, organism-based
[15] = biological target: T2, G protein-coupled receptor 52 (Rattus norvegicus) (UniProt A0A8I5ZQK1); experiment: Agonist activity at GPR52 in rat Striatal neuron assessed as increase in NMDA-stimulated GABA release […] followed by NMDA-stimulation and measured after 20 mins by scintillation counter analysis; type: cell-based; conditions: filed as agonist, time 60.0 min
[16] = biological target: Neuromedin-K receptor (Homo sapiens) (UniProt P29371); experiment: Inhibition of Tachykinin NK3 receptor (unknown origin) at 10 uM relative to control; how it was run: as §3
[17] = biological target: G-protein coupled receptor 52 (Mus musculus) (UniProt P0C5J4); experiment: Agonist activity at mouse GPR52 expressed in CHO cells assessed as increase in intracellular cAMP level upto 10 uM incubated for 30 mins by Alphascreen assay; type: functional, cell-based
How it was run: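 CHO cells stably expressing human, mouse or rat GPR52, plus naïve CHO cells, at 10,000 cells/well. Stimulated in cAMP assay buffer for 30 min at 37 °C. Intracellular cAMP read by AlphaScreen.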

[18] = test system: Mus musculus; experiment: Pro-cognitive activity in C57BL/6N mouse assessed as increase in c-fos gene expression in hippocampus at 3 to 30 mg/kg, po measured after 2 hrs […]; type: functional, organism-based; conditions: dose 3-30 mg/kg
[19] = biological target: Beta-2 adrenergic receptor (Homo sapiens) (UniProt P07550); experiment: Inhibition of Adrenergic beta2 receptor (unknown origin) at 10 uM relative to control; how it was run: as §4
[20] = biological target: T2, G protein-coupled receptor 52 (Rattus norvegicus); experiment: Agonist activity at GPR52 in rat Striatal neuron assessed as increase in c-fos mRNA expression by RT-PCR analysis; type: cell-based; conditions: filed as agonist
How it was run: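 Rat primary striatal neurons (E18–19), used at DIV 13–16. Treated in HBSS with 5 mM HEPES pH 7.5 and 0.5% fatty-acid-free BSA for 15 or 60 min at 37 °C. Cells were homogenized in RLT buffer and IEG mRNA was quantified by qPCR using absolute or ΔΔCt relative quantification.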

[21] = biological target: D(2) dopamine receptor (Homo sapiens) (UniProt P14416); experiment: Inhibition of Dopamine D2 receptor (unknown origin) at 10 uM relative to control; how it was run: as §1
[22] = Toxicity in ICR mouse assessed as catelepsy upto 100 mg/kg, po measured for 60 mins by bar test; type: organism-based; conditions: in vivo, 1 h
How it was run: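 Male ICR mice (6–7 weeks) were dosed orally 60 min before testing. Forepaws were placed on a 2 mm bar set 6.5 cm high, and time on the bar was recorded with a 30 s cutoff. Each mouse was tested three times and the times averaged. n = 5–6.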

[23] = biological target: Estrogen receptor (Homo sapiens) (UniProt P03372); experiment: Inhibition of Estrogen ERalpha receptor (unknown origin) at 10 uM relative to control; how it was run: as §1
[24] = species: Homo sapiens; experiment: Inhibition of Ca2+ ATPase (unknown origin) at 10 uM relative to control; how it was run: as §4
[25] = biological target: Androgen receptor (Homo sapiens) (UniProt P10275); experiment: Inhibition of Androgen receptor (unknown origin) at 10 uM relative to control; how it was run: as §4
Androgen receptor (Homo sapiens), sequence (P10275 whole entry): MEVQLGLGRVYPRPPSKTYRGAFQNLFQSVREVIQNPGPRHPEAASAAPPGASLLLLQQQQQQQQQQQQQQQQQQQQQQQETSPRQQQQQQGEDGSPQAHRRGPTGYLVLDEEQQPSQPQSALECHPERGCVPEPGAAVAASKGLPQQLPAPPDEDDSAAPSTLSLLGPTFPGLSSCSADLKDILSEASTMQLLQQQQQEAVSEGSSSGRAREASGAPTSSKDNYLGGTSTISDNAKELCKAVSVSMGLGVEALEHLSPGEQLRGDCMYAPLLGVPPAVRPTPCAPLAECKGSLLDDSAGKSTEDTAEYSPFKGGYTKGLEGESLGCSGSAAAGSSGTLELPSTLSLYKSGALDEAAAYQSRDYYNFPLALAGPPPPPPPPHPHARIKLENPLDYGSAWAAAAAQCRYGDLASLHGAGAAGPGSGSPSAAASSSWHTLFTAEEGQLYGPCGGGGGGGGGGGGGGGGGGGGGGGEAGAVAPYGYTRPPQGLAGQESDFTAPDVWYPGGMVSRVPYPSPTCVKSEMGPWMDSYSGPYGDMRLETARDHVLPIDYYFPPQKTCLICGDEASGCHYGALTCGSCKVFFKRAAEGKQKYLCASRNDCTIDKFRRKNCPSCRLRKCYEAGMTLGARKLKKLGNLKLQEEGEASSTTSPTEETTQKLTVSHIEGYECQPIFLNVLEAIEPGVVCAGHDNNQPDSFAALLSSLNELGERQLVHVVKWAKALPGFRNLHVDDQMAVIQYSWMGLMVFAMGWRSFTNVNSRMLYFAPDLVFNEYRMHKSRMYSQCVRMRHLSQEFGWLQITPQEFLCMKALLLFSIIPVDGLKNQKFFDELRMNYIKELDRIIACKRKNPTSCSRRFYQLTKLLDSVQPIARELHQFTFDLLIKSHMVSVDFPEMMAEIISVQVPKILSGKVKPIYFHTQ

T2 sequence (A0A8I5ZQK1 as listed by the source): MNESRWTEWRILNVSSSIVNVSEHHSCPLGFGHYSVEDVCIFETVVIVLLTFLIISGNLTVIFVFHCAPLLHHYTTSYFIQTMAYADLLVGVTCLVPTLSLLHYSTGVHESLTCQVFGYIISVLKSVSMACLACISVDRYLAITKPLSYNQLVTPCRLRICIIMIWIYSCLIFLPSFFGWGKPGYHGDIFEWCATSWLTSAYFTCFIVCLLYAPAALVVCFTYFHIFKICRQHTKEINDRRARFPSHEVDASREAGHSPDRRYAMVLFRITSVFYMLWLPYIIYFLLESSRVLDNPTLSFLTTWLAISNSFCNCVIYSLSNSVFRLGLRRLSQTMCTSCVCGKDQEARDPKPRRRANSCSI
Small conductance calcium-activated potassium channel protein 2 (Homo sapiens), sequence (Q9H2S1 whole entry): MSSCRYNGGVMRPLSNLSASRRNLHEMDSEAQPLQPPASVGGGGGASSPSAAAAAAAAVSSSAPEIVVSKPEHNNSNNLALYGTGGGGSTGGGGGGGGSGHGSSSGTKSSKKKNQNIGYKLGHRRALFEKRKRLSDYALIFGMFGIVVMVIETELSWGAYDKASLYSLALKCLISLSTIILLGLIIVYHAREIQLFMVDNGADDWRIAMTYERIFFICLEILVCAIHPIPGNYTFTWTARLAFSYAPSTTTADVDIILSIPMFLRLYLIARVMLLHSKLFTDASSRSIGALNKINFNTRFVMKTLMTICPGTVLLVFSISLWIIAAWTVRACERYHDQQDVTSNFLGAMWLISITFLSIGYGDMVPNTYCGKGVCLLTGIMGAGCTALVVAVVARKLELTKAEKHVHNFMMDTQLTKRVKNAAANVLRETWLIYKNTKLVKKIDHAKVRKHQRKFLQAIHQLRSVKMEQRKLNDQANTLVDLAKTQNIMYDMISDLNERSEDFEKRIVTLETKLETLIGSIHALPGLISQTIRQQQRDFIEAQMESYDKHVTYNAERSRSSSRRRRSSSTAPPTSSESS
Vasopressin V1a receptor (Homo sapiens), sequence (P37288 whole entry, looked up): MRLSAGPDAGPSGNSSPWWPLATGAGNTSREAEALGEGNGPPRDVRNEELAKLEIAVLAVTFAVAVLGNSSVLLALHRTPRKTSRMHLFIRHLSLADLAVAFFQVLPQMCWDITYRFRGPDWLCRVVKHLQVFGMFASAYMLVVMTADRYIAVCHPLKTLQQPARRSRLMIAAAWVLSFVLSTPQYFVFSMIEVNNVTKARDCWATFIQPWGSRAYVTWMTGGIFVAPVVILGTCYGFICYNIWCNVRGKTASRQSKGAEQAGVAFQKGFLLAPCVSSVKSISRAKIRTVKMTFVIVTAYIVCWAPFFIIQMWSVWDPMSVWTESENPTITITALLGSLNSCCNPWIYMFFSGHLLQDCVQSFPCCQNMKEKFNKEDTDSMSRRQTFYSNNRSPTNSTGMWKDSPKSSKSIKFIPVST
Alpha-2B adrenergic receptor (Homo sapiens), sequence (P18089 whole entry): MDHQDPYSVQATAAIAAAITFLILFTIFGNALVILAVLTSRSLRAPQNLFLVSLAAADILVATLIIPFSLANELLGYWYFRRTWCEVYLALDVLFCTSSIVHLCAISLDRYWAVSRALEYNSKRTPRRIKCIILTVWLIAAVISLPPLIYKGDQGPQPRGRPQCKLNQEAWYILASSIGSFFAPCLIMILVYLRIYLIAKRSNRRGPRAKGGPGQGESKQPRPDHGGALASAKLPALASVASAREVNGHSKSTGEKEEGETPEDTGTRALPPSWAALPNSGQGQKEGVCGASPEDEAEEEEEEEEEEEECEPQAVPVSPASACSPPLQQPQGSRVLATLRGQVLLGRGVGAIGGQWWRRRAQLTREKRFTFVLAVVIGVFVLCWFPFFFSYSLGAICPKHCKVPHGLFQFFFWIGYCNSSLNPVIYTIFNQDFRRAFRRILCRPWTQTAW
Neuromedin-K receptor (Homo sapiens), sequence (P29371 whole entry): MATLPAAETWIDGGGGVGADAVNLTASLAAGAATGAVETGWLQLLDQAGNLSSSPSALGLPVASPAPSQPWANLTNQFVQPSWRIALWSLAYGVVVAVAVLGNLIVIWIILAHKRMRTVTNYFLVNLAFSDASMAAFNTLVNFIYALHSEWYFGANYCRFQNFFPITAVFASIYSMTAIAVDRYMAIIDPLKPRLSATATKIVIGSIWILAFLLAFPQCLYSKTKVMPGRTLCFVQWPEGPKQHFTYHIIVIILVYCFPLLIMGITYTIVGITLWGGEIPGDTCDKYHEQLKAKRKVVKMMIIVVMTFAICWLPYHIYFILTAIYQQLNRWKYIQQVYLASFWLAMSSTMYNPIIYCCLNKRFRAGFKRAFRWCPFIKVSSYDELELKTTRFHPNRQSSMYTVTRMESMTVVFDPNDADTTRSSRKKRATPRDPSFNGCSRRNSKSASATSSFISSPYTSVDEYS
D(2) dopamine receptor (Homo sapiens), sequence (P14416 whole entry): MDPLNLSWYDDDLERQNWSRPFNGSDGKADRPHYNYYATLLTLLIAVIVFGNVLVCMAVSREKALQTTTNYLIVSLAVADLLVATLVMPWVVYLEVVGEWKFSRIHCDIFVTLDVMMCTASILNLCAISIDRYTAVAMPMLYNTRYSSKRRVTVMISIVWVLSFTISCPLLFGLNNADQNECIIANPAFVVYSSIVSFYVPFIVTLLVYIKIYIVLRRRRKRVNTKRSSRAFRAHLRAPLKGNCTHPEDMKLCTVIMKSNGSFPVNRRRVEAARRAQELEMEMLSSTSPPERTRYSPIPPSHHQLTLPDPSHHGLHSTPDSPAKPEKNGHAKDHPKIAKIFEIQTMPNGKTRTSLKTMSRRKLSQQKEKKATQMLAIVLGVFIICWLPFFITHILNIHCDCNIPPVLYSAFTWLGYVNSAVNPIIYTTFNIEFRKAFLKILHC
G-protein coupled receptor 52 (Mus musculus), sequence (P0C5J4 whole entry): as the sequence (A0A8I5ZQK1 as listed by the source) above, with V14M, D250E, Q333E, G342A, R348Q counted along it
Beta-2 adrenergic receptor (Homo sapiens), sequence (P07550 whole entry, looked up): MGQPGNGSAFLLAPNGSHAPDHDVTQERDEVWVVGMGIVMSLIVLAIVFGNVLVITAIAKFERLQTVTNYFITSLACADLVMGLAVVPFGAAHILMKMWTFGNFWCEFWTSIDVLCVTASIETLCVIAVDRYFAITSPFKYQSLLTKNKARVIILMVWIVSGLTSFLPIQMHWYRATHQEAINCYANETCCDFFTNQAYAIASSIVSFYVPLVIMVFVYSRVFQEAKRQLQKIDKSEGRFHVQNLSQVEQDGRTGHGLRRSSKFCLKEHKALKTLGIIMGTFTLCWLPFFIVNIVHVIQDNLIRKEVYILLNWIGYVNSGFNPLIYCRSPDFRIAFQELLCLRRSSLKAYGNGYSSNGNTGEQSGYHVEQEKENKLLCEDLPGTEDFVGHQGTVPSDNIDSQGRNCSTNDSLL
Estrogen receptor (Homo sapiens), sequence (P03372 whole entry): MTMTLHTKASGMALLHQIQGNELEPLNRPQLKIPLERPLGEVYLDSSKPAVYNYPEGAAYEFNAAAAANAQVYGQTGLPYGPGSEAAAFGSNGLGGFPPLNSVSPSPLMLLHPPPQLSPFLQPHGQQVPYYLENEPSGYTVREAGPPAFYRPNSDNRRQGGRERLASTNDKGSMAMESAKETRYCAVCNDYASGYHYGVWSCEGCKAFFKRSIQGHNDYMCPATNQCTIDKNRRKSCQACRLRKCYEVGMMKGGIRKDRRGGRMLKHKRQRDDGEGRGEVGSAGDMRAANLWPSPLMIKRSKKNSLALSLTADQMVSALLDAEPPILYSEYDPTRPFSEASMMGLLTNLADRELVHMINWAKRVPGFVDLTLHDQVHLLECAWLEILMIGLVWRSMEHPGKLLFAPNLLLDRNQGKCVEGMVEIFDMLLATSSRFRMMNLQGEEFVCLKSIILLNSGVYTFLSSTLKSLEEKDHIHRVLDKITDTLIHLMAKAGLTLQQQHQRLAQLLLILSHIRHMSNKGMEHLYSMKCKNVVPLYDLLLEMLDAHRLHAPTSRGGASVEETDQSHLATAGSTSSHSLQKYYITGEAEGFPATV

Cc1cc(-n2nc(Cc3cc(F)cc(C(F)(F)F)c3)nc2C)ccc1C(N)=O [TP-024]
Activity [1]: Active | inhibition [2]: 2% | Activity [3]: Active | Activity [4]: Active | inhibition [5]: 1% | inhibition [6]: 14% | minimal effective dose [7]: 10 mg/kg | inhibition [8]: 24% | inhibition [9]: 5% | inhibition [10]: 17% | inhibition [11]: 6% | inhibition [12]: -1% | Activity [13]: Active | Activity [14]: inactive | Activity [15]: Active | inhibition [16]: 20% | Activity [17]: inactive | Activity [18]: Active | inhibition [19]: -5% | Activity [20]: Active | inhibition [21]: 5% | Activity [22]: Non-Toxic | inhibition [23]: -9% | inhibition [24]: -1% | inhibition [25]: 5%
